According to ChEMBL document CHEMBL4765333, “Novel NO-releasing scopoletin derivatives induce cell death via mitochondrial apoptosis pathway and cell cycle arrest” (Eur J Med Chem, 2020):
Active and inactive are the calls of the source. The rule behind the calls is not given here.

Tests used:
MDA-MB-231 [1] = test: Antiproliferative activity in human MDA-MB-231 cells assessed as inhibition of cell viability at 1.5 to 3 uM pretreated with 10 uM necroptosis inhibitor, necrostatin-1 followed by addition of compound and measured after 48 hrs by MTT assay; format: functional, cell-based; conditions: dose 1.5-3 µM
How it was run: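 MDA-MB-231 cells pretreated 1 h with necrostatin-1 (10 µM) or Z-VAD-FMK (20 µM), then exposed to compound at 1.5, 2 and 3 µM for another 48 h. Inhibition rates by MTT; inhibitors alone also tested 48 h for viability. Mean ± SD, n = 3.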

MDA-MB-231 [2] = test: Induction of apoptosis in human MDA-MB-231 cells assessed as late apoptotic cells at 1.5 uM after 24 hrs by Annexin V/propidium iodide based flow cytometric analysis (reference value: 0.038%); format: functional
How it was run: (§1)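 MDA-MB-231 cells (2×10^5/well) attached 24 h, then treated 24 h with 1, 1.5, 2 or 3 µM, DMSO as control. Cells harvested, PBS-washed, resuspended in binding buffer, stained with Annexin V and PI for 30 min at 37°C in the dark, and analysed by flow cytometry for quadrant percentages; three experiments.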

MDA-MB-231 [3] = test: Induction of apoptosis in human MDA-MB-231 cells assessed as viable cells at 1.5 uM after 24 hrs by Annexin V/propidium iodide based flow cytometric analysis (reference value: 99%); format: functional; conditions: read-out: Activity; how it was run: as §1
MDA-MB-231 [4] = test: Induction of apoptosis in human MDA-MB-231 cells assessed as necrotic cells at 2 uM after 24 hrs by Annexin V/propidium iodide based flow cytometric analysis (reference value: 0.019%); format: functional; how it was run: as §1

For COc1cc2cc(N)c(=O)oc2cc1OCCCOc1no[n+]([O-])c1S(=O)(=O)c1ccccc1, the Activity (MDA-MB-231 [1]) was “inactive”, the Activity (MDA-MB-231 [2]) was 13.2% and the viability at 1.5 µM (MDA-MB-231 [3]) was 75.7%. For the same compound, the Activity (MDA-MB-231 [4]) was 0.2%.
